In ChEMBL document CHEMBL3120153, “Novel Quinoline-Based P2-P4 Macrocyclic Derivatives As Pan-Genotypic HCV NS3/4a Protease Inhibitors” (ACS Med Chem Lett, 2014):

Tests used:
NS3 protease [1] = biological target: NS3 protease (Hepatitis C virus subtype 1b, UniProt Q0ZMF1, R155K); test: Inhibition of Hepatitis C virus genotype 1b NS3/4A protease R155K mutant assessed as substrate cleavage using Ac-C(Eu)DDMEEAbu(COO)ASK(QSY7)-amide as substrate incubated for 30 mins prior to substrate addition by time-resolved fluorescence assay
Hepatitis C virus [2] = test: Ratio of MK-5172 EC50 to compound EC50 for Hepatitis C virus genotype 3a infected in HuH7 cells after 72 hrs by TaqMan-based RT-PCR analysis; assay type: functional, Hepacivirus hominis, Huh-7
[3] = Inhibition of Hepatitis C virus genotype 3a NS3/4A protease assessed as substrate cleavage using Ac-C(Eu)DDMEEAbu(COO)ASK(QSY7)-amide as substrate incubated for 30 mins prior to substrate addition by time-resolved fluorescence assay; parameters: species or system Hepatitis C virus subtype 3a
[4] = AUC in rat at 5 mg/kg, po; assay type: ADME, organism-based; parameters: dose 5 mg/kg, route oral; conditions: plasma
Procedure, shortened: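 Rats were dosed orally at 5 mg/kg, with the compound given in methyl cellulose vehicle.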

NS3 protease [5] = biological target: NS3 protease (Hepatitis C virus subtype 1b, UniProt Q0ZMF1, A156T); test: Inhibition of Hepatitis C virus genotype 1b NS3/4A protease A156T mutant assessed as substrate cleavage using Ac-C(Eu)DDMEEAbu(COO)ASK(QSY7)-amide as substrate incubated for 30 mins prior to substrate addition by time-resolved fluorescence assay
NS3 protease [6] = biological target: NS3 protease (Hepatitis C virus subtype 1b, UniProt Q0ZMF1, D168Y); test: Inhibition of Hepatitis C virus genotype 1b NS3/4A protease D168Y mutant assessed as substrate cleavage using Ac-C(Eu)DDMEEAbu(COO)ASK(QSY7)-amide as substrate incubated for 30 mins prior to substrate addition by time-resolved fluorescence assay
NS3 protease [7] = biological target: NS3 protease (Hepatitis C virus subtype 1b, UniProt Q0ZMF1, A156V); test: Inhibition of Hepatitis C virus genotype 1b NS3/4A protease A156V mutant assessed as substrate cleavage using Ac-C(Eu)DDMEEAbu(COO)ASK(QSY7)-amide as substrate incubated for 30 mins prior to substrate addition by time-resolved fluorescence assay
Hepatitis C virus [8] = test: Antiviral activity against Hepatitis C virus genotype 1b infected in HuH7 cells assessed as reduction in replicon RNA level after 72 hrs by TaqMan-based RT-PCR analysis in presence of 10% FBS; assay type: functional, organism-based, Hepacivirus hominis; conditions: Huh-7, 72 h
[9] = Inhibition of Hepatitis C virus genotype 1b NS3/4A protease assessed as substrate cleavage using Ac-C(Eu)DDMEEAbu(COO)ASK(QSY7)-amide as substrate incubated for 30 mins prior to substrate addition by time-resolved fluorescence assay; parameters: species or system Hepatitis C virus subtype 1b
Hepatitis C virus [10] = test: Antiviral activity against Hepatitis C virus genotype 3a infected in HuH7 cells assessed as reduction in replicon RNA level after 72 hrs by TaqMan-based RT-PCR analysis in presence of 10% FBS; assay type: functional, organism-based, Hepacivirus hominis; conditions: Huh-7, 72 h

Compound | IC50 (NS3 protease [1]) [nM] | Ratio EC50 (Hepatitis C virus [2]) | IC50 [3] [nM] | AUC [4] [µM·h] | IC50 (NS3 protease [5]) [nM] | IC50 (NS3 protease [6]) [nM] | IC50 (NS3 protease [7]) [nM] | EC50 (Hepatitis C virus [8]) [nM] | IC50 [9] [nM] | EC50 (Hepatitis C virus [10]) [nM]
C=C[C@@H]1C[C@]1(NC(=O)[C@@H]1C[C@@H]2CN1C(=O)[C@H](C1CCCCC1)NC(=O)O[C@@H]1C[C@H]1CCCCCc1c(nc3ccccc3c1O[C@H]1C[C@H]3CC[C@@H](C1)N3C)O2)C(=O)NS(=O)(=O)C1(C)CC1 | 0.1 | 14 | 0.41 | 1.2 | 0.42 | 0.27 | 0.55 | 0.62 | 0.04 | 0.26
C=C[C@@H]1C[C@]1(NC(=O)[C@@H]1C[C@@H]2CN1C(=O)[C@H](C(C)(C)C)NC(=O)O[C@@H]1C[C@H]1CCCCCc1c(nc3ccccc3c1O[C@H]1C[C@H]3CC[C@@H](C1)N3CC)O2)C(=O)NS(=O)(=O)C1(C)CC1 | 0.01 | – | 0.08 | 0.01 | 0.21 | 0.04 | 0.33 | 0.48 | 0.01 | 1.06
C=C[C@@H]1C[C@]1(NC(=O)[C@@H]1C[C@@H]2CN1C(=O)[C@H](C1CCCCC1)NC(=O)O[C@@H]1C[C@H]1CCCCCc1c(nc3ccccc3c1OC1CCN(C)CC1)O2)C(=O)NS(=O)(=O)C1(C)CC1 | 0.06 | – | 0.71 | 2.7 | 0.84 | 0.29 | 0.91 | 0.25 | 0.02 | 3.1
C=C[C@@H]1C[C@]1(NC(=O)[C@@H]1C[C@@H]2CN1C(=O)[C@H](C1CCCCC1)NC(=O)O[C@@H]1C[C@H]1CCCCCc1c(nc3ccccc3c1OC1CCN(CC)CC1)O2)C(=O)NS(=O)(=O)C1(C)CC1 | 0.11 | – | 0.41 | 2.3 | 0.91 | 0.21 | 0.66 | 0.53 | 0.03 | 5.2
